TAAR1 antag – human TAAR1 antagonism; Q96RJ0; hit rate 1.5% among 360,000; inhibition, % at 3 µM; CHO RD-HGA16 TAAR1, Fluo-8 calcium fluorescence, antagonist;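 active = inhibition above a per-plate cutoff, the mean inhibition of test compounds on that plate plus 3 SD, cut at about 49% in these data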
Target sequence (Q96RJ0 whole entry, looked up): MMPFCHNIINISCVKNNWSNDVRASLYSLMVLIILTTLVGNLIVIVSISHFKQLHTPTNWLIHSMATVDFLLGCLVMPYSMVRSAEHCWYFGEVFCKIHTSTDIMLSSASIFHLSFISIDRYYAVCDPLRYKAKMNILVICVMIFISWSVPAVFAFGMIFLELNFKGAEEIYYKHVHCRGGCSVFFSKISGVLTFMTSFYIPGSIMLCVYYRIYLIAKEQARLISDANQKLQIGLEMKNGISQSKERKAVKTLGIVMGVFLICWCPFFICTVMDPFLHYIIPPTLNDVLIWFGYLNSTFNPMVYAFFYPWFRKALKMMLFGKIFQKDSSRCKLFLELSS
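System: RD-HGA16 CHO cells with stable hTAAR1 and Gα16 | Probe or stimulus: EC80 β-phenethylamine stimulus | Dosing: 3 µM, single point | Times: Dye loading 75 min at 37 °C, then 30 min room temperature | Measured by: Fluo-8 calcium-sensitive fluorescence | Read-out basis: % inhibition of agonist calcium response | Replicates: n of 1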
OX1R antag-1 – blocks the human orexin 1 receptor; O43613; CHO/OX1R cells, Fluo-8 calcium fluorescence, orexin A; inhibition, % at 5 µM; hit rate 0.43% among 330,000;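 active = inhibition above its plate's threshold, mean inhibition of all tested compounds on the plate plus 3 SD, cut at about 37% in these data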
CHO parental Ca – counter-screen for OX1R antagonists: effect in parental CHO cells. inhibition, % at 5.6 µM. hit rate 0.63% among 330,000. AID 463079. parental CHO-K1, ATP-induced calcium, Fluo-8 fluorescence;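 active = inhibition above that plate's mean sample inhibition plus 3 SD, cut at about 26% in these data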
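Material – parental CHO cells · Reagent – ATP stimulus · Compound – single nominal dose of 5.6 µM per compound · Detection – Fluo-8 fluorescence · Read-out basis – percent inhibition of calcium signal · Controls – ATP-challenged DMSO wells low, unchallenged DMSO wells high · Repeats – no replicates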
OX1R antag-2 – antagonists of human orexin 1 receptor (OX1R). hit rate 1.8% among 330,000. inhibition, % at 6.6 µM. O43613. OX1R-expressing cells, FRET antagonist read-out. AID 485270; in the data active = inhibition mostly above about 38%, no sharp cut-off; inactive = mostly below about 40%
TAAR1 ag – human TAAR1 agonism; Q96RJ0; CHO RD-HGA16 TAAR1, Fluo-8 calcium fluorescence; vehicle wells 0%, saturating PEA agonist 100%; activation, % at 3 µM; hit rate 0.99% among 360,000;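 active = activation above the mean activation of all test compounds in the run plus 3 SD, cut at about 38% in these data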
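System: CHO-derived RD-HGA16 cells with stable Gα16 and human TAAR1. Times: 17-24 h plating, Fluo-8 75 min 37 °C, 30 min RT. Measured by: calcium-sensitive Fluo-8 signal, excitation 470-495, emission 515-575 nm. Read-out basis: % activation relative to PEA EC100 response. Control set: DMSO and PEA EC100. Repeats: no replicates (n 1).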
GPR7 antagonist – human neuropeptides B/W receptor 1 antagonism. inhibition, % at 4.4 µM. GPR7-expressing cells, fluorescence antagonist assay. hit rate 1.1% among 290,000. P48145; in the data active = inhibition above about 16%, passing the limit was not always enough;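 note: cells stimulated with the agonist NPW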
Target sequence (P48145 whole entry, looked up): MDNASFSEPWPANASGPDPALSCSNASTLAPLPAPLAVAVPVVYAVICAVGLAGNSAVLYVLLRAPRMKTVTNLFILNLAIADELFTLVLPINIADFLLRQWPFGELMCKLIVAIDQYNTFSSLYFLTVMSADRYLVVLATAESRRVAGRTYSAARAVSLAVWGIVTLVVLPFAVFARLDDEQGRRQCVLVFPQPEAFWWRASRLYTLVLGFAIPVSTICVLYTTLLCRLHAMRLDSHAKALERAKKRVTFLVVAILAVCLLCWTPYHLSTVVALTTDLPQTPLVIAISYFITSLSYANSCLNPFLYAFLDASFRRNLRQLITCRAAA
GPR7 antag conf – human GPR7 antagonism, confirmation assay. shares compounds with GPR7 antagonist. GPR7-expressing cells, calcium fluorescence antagonist mode. inhibition, % at 4.4 µM. hit rate 52% among 2,400; in the data active = inhibition above about 24%;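 note: stimulated with the GPR7 agonist NPW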
MCHR1 antagonist – counter-screen for GPR7 antagonists: antagonists of human MCHR1; inhibition, % at 4.4 µM; hit rate 62% among 2,400; shares compounds with GPR7 antagonist; MCHR1-expressing cells, fluorescence antagonist assay; in the data active = inhibition above about 22%
Each line names hits and unclear results; the compound was inactive in the other large screens (follow-up assays come after a bar, where shown). Only some compounds are listed: those with a hit (about 4.5% of all), similar ones and a draw of the others.

CCCc1noc2c1/C(=N\O)CC(c1ccccc1)C2 (stereo unspecified)	GPR7 antagonist 22.9 | GPR7 antag conf 41.0 | MCHR1 antagonist 22.8
COc1ccc(CNC(=O)Nc2nc(C(N)c3ccccc3)cs2)cc1 (stereo unspecified)	none (no result: OX1R antag-1, CHO parental Ca, OX1R antag-2, GPR7 antagonist)
Cc1cc(-c2ccc(S(=O)(=O)N3CCN(c4cccc(C)c4C)CC3)s2)on1	GPR7 antagonist 29.0 | GPR7 antag conf inactive | MCHR1 antagonist 39.6
COC(=O)c1cc(C)sc1NC(=O)CCCC(=O)O	none
COCCNc1nc(Oc2ccc(CC(=O)OC)cc2)c2sc(-c3ccccc3)cc2n1	none (no result: OX1R antag-1, CHO parental Ca, OX1R antag-2, GPR7 antagonist)
COc1ccc(C23CC4CC(CC(C(=O)O)(C4)C2)C3)c(F)c1	none
CCSc1nsc(NC(=O)Nc2cccc(F)c2)n1	OX1R antag-1 103.8, CHO parental Ca 101.2, OX1R antag-2 84.4, GPR7 antagonist 35.7 | GPR7 antag conf 45.9 | MCHR1 antagonist 59.9
Cc1nnc(NC(=O)c2oc3ccccc3c2C)s1	none
COc1ccc(C(=O)NCCn2ccc3ccccc32)cc1OC	none
COc1ccc2c(c1)C(C)CC(C)(C)N2C(=O)CSc1nc2ccccc2s1 (stereo unspecified)	GPR7 antagonist 22 | GPR7 antag conf 26 | MCHR1 antagonist 54
CC(=O)Nc1ccc(/C=N\NC(=O)CNS(=O)(=O)c2ccc([N+](=O)[O-])cc2)cc1	none
CCCCOC(=O)c1ccc(NC(=O)c2ccccc2OC)cc1	none
Cc1cc(Cl)ccc1NNC(=O)c1cccs1	GPR7 antagonist 22.9 | GPR7 antag conf inactive | MCHR1 antagonist inactive
COc1ccc(CCNC(=O)C2CCN(S(=O)(=O)c3c(C)noc3C)CC2)cc1OC	GPR7 antagonist 29.0 | GPR7 antag conf inactive | MCHR1 antagonist inactive
COc1cccc(NC(=O)Nc2nc(SC(C)(C)C)ns2)c1	TAAR1 antag 58.9, OX1R antag-1 75.1, CHO parental Ca 73.6, GPR7 antagonist 29.1 | GPR7 antag conf 59.9 | MCHR1 antagonist 71.6
Cc1nc(C(=O)Nc2ccc(Cl)cc2)nn1-c1ccc([N+](=O)[O-])cc1	GPR7 antagonist 30.5 | GPR7 antag conf inactive | MCHR1 antagonist inactive
COc1ccc(CC(=O)N2CCNC2=O)cc1	GPR7 antagonist 30 | GPR7 antag conf inactive | MCHR1 antagonist inactive
COC(=O)C1=C(C)N(C)C(=NCC2CC2)NC1c1cccc(C(F)(F)F)c1 (stereo unspecified)	none (no result: OX1R antag-1, CHO parental Ca, OX1R antag-2, GPR7 antagonist)
COc1ccccc1NC(=O)CSc1nc2ccccc2n1C(C)=O	GPR7 antagonist 21.0 | GPR7 antag conf inactive | MCHR1 antagonist inactive
O=C(Nc1ccc(F)cc1)C(c1ccccc1)N1CCN(c2cccc(C(F)(F)F)n2)CC1 (stereo unspecified)	none (no result: OX1R antag-1, CHO parental Ca, OX1R antag-2, GPR7 antagonist)
COc1ccccc1CNS(=O)(=O)c1ccc(Cl)s1	GPR7 antagonist 23 | GPR7 antag conf inactive | MCHR1 antagonist inactive
COc1ccc(N2CCN(C(=O)COC(=O)CSc3ccccc3)CC2)cc1	none (no result: OX1R antag-1, CHO parental Ca, OX1R antag-2, GPR7 antagonist)
CCn1c(SCC(=O)N2c3ccccc3CCc3ccccc32)nc2c1c(=O)n(C)c(=O)n2C	none
CCCc1nc2ccc(C(=O)OC)cn2c1Cc1ccccc1OC	none (no result: OX1R antag-1, CHO parental Ca, OX1R antag-2, GPR7 antagonist)
C=CCOc1ccc(CN(C)CC(O)COc2cccc3ccccc23)cc1 (stereo unspecified)	GPR7 antagonist 32.9 | GPR7 antag conf 47.4 | MCHR1 antagonist 38.6
CC1=CC2(C)NC(=O)C(C)C12 (stereo unspecified)	none (no result: OX1R antag-1, CHO parental Ca, OX1R antag-2, GPR7 antagonist)
CS(=O)(=O)c1sc(C#N)c2c1C(=O)CC(c1ccccc1)C2 (stereo unspecified)	TAAR1 antag 73, OX1R antag-1 92, CHO parental Ca 53, OX1R antag-2 46, GPR7 antagonist 75 | GPR7 antag conf 97 | MCHR1 antagonist 94
Cc1cc2cc(CNC(=S)Nc3ccc(OC(F)F)cc3)ccc2n1C	GPR7 antagonist 50 | GPR7 antag conf inactive | MCHR1 antagonist 51
O=C(NCCN1CCN(c2ccccc2)CC1)Nc1ccc(Cl)cc1	none
COc1ccc(C(=O)NNC(=O)c2ccncc2)cc1[N+](=O)[O-]	none
Cc1ccc(S(=O)(=O)N(C)[C@H]2C[C@H]3c4[nH]c5cccc(-c6ccccc6)c5c4CCN3C(=O)[C@H]2[C@H](C)O)cc1	none (no result: OX1R antag-1, CHO parental Ca, OX1R antag-2, GPR7 antagonist)
CCN1C(=NCc2cccc(Cl)c2)N[C@@H](c2cccc(F)c2)C(C(=O)OC)=C1C	GPR7 antagonist 33.3 | GPR7 antag conf 58.2 | MCHR1 antagonist 30.1
CCOc1cc(CNC(C)(C)CO)cc(Br)c1OCc1ccc(Cl)cc1Cl	GPR7 antagonist 46 | GPR7 antag conf 67 | MCHR1 antagonist 78
O=c1c2ccccc2n(CC(O)CN2CCOCC2)c2ccccc12 (stereo unspecified)	GPR7 antagonist 42 | GPR7 antag conf inactive | MCHR1 antagonist inactive
O=C(Nc1nnc([C@@H]2C[C@H](O)[C@@H](CO)O2)s1)Nc1ccccc1F	none (no result: OX1R antag-1, CHO parental Ca, OX1R antag-2, GPR7 antagonist)
CCOc1ccccc1N1CCN(C(=O)c2ccncc2)CC1	none
CC(C)Cc1ccc(C(C)C(N)=NCCc2ccccc2)cc1 (stereo unspecified)	GPR7 antagonist 52 (no result: OX1R antag-1, CHO parental Ca, OX1R antag-2) | GPR7 antag conf 39 | MCHR1 antagonist 54
c1ccc(OCc2nnc(-c3ccccc3)o2)cc1	GPR7 antagonist 21.5 | GPR7 antag conf inactive | MCHR1 antagonist 25.1
Cc1ccc(NC(=O)CC2(CC(=O)O)CCCC2)c(C)c1	none
OCC1(Cc2ccc(Cl)cc2)CCN(CCCc2ccccc2)CC1	GPR7 antagonist 26 | GPR7 antag conf 37 | MCHR1 antagonist 31
COC(=O)C1=C(C)N(Cc2ccccc2)C(=NCC(C)C)N[C@H]1c1ccccc1	GPR7 antagonist 47.2 (no result: TAAR1 antag, TAAR1 ag) | GPR7 antag conf 49.9 | MCHR1 antagonist 40.5
COc1ccc(C2C(C(=O)N3CCN(c4ccccn4)CC3)CCC(=O)N2c2cc(OC)c(OC)c(OC)c2)cc1 (stereo unspecified)	none
COc1ccc(CCNC(=O)CC2(CC3=NS(=O)(=O)c4ccccc4N3)CCCC2)cc1OC	none
CCc1ccc(Nc2n[n+](-c3ccccc3)c(-c3ccc(N(CC)CC)cc3)s2)cc1	TAAR1 antag 49.5, CHO parental Ca 45.1, TAAR1 ag 50.1, GPR7 antagonist 62.0 | GPR7 antag conf 88.1 | MCHR1 antagonist 83.4
COc1cc(C2c3sc(=O)[nH]c3SC3C4CCC(C4)C23)ccc1O (stereo unspecified)	GPR7 antagonist 27.4 | GPR7 antag conf inactive | MCHR1 antagonist inactive
CCc1ccc(Nc2n[n+](-c3ccccc3)c(/C=C/c3ccccc3)s2)cc1	none (no result: TAAR1 antag, TAAR1 ag)
